Source: ChEMBL document CHEMBL3526116, “Toxicological evaluation of acyl glucuronides of nonsteroidal anti-inflammatory drugs using human embryonic kidney 293 cells stably expressing human UDP-glucuronosyltransferase and human hepatocytes” (Drug Metab Dispos, 2011)

Legend:
[1] = target: T1, UDP-glucuronosyltransferase 1A3 (Homo sapiens, UniProt P35503); assay: Activity of human UGT1A3 expressed in HEK293 cells assessed as enzyme-mediated diclofenac acyl-beta-D-glucuronide formation at 0.1 mM measured at 24 hrs by LC-MS/MS analysis; format: ADME, cell-based; conditions: hek293, 24 h, 100 µM
T1 sequence (P35503 whole entry): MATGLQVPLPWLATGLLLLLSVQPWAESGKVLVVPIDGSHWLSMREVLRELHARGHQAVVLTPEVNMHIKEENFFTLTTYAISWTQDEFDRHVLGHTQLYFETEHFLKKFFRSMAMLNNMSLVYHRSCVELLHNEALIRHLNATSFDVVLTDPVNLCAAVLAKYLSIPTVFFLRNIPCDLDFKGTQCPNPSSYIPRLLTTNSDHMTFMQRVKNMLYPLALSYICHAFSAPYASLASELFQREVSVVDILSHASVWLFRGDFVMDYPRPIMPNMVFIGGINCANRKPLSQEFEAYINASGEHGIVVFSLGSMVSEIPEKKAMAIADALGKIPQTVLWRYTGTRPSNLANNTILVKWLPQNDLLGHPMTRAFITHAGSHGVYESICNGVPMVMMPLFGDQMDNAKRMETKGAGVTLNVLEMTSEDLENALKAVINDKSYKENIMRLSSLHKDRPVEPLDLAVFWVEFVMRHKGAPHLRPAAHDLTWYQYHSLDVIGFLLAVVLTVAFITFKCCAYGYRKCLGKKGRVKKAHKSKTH
Summary of the method: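 HEK293 stably expressing human UGT1A3 (G418-selected), 2 x 10^5 cells/well in 1 mL DMEM with 0.5% FBS, exposed immediately to drug for 6, 12 or 24 h; DMSO ≤0.1% final. Cells and medium separated by centrifugation, cell fraction resuspended in PBS; aliquots mixed 1:1 with methanol/acetic acid (100:1), spun, supernatant analysed by LC-MS/MS. Triplicate determinations, mean ± SD.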

[2] = tested on: HEK293; assay: Cytotoxicity against HEK293 cells expressing UGT1A4 assessed as decrease in cell viability at 0.1 mM by MTT assay; format: ADME, cell-based; conditions: human, hek293, 100 µM; TDE = time-dependent effect
[3] = tested on: HEK293; assay: Cytotoxicity against mock transfected HEK293 cells assessed as decrease in cell viability by measuring intracellular ATP content at 0.1 mM by CellTiter-Glo luminescent assay; format: cell-based; conditions: human, hek293, 100 µM; TDE = time-dependent effect
Summary of the method: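 Mock-transfected HEK293 cells seeded at 2 x 10^4 cells/well in DMEM with 0.5% FBS, drug added at once and incubated 6, 12 or 24 h. Viability read either by WST-8 (CCK-8) formazan absorbance at 450 nm or by intracellular ATP luminescence (CellTiter-Glo), as percent of control cells; mean ± SD of triplicates. Final DMSO ≤0.1%.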

[4] = target: T2, UDP-glucuronosyltransferase 1A4 (Homo sapiens, UniProt P22310); assay: Activity of human UGT1A4 expressed in HEK293 cells assessed as enzyme-mediated diclofenac acyl-beta-D-glucuronide formation at 0.1 mM measured at 24 hrs by LC-MS/MS analysis; format: ADME, cell-based; conditions: hek293, 24 h, 100 µM
T2 sequence (P22310 whole entry): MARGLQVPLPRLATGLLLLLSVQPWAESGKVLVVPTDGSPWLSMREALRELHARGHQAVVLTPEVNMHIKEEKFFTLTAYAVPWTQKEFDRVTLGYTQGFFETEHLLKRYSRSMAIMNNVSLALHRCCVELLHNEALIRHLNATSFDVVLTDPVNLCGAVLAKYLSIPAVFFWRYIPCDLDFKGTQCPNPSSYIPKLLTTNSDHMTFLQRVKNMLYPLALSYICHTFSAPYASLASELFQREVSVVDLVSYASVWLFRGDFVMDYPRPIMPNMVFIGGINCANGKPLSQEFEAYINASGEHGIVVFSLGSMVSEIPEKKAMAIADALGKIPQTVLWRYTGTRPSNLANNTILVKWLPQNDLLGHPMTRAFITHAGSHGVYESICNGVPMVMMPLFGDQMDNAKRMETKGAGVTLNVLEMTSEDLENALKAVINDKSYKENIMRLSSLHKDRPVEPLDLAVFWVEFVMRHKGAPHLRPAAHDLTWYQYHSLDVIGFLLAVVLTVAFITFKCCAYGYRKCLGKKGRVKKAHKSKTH
Summary of the method: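 HEK293 stably expressing human UGT1A4, 2 x 10^5 cells/well in DMEM with 0.5% FBS, drug exposure 6–24 h, DMSO ≤0.1% final. Acyl glucuronide in cell fraction and medium measured by LC-MS/MS after methanol/acetic acid (100:1) precipitation and centrifugation. Triplicate determinations.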

[5] = tested on: HEK293; assay: Cytotoxicity against HEK293 cells expressing UGT assessed as decrease in cell viability at 0.1 mM measured up to 72 hrs by MTT assay; format: ADME, cell-based; conditions: human, hek293, 72 h, 100 µM
Summary of the method: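 Mock and UGT1A3/UGT1A4 stable HEK293 cells given drug for up to 72 h; viability measured by WST-8-based MTT assay.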

[6] = tested on: HEK293; assay: Cytotoxicity against HEK293 cells expressing UGT assessed as LDH leakage at 0.1 mM after 6 to 24 hrs by spectrophotometric analysis relative to total cell LDH level; format: ADME, cell-based; conditions: human, hek293, 100 µM
Summary of the method: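 Stable UGT-expressing or mock HEK293 lines in DMEM with 0.5% FBS, 2 x 10^4 cells/well, drug for 6, 12 or 24 h. LDH released into medium read at 490 nm (690 nm reference); percentage calculated against maximum release from control cells lysed with 1% Triton X-100.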

[7] = tested on: Hepatocyte; assay: Cellular uptake in human hepatocytes at 0.1 mM measured at 6 hrs by LC-MS/MS analysis in absence of acyl glucuronidation inhibitor (-)-borneol; format: ADME, cell-based; conditions: 100 µM
Summary of the method: (§1)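 Cryopreserved pooled human hepatocytes on collagen-coated wells, 2 × 10^5 cells/well in HCM medium with 0.5% FBS, preincubated 30 min with or without 1 mM (-)-borneol, then drug for 6 h; DMSO ≤0.2% final. Parent drug in cell fraction measured by LC-MS/MS after methanol/acetic acid extraction. Mean ± SD of triplicates.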

[8] = tested on: HEK293; assay: Cytotoxicity against HEK293 cells expressing UGT1A3 assessed as decrease in cell viability by measuring intracellular ATP content at 0.1 mM by CellTiter-Glo luminescent assay; format: ADME, cell-based; conditions: human, hek293, 100 µM; TDE = time-dependent effect
Summary of the method: (§2)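 UGT1A3 or UGT1A4 stable HEK293 cells, 2 x 10^4 cells/well in 0.1 mL DMEM with 0.5% FBS, drug for 6, 12 or 24 h. Viability from intracellular ATP via CellTiter-Glo luminescence, expressed as percent of control cells. Mean ± SD of triplicates.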

[9] = tested on: Hepatocyte; assay: Cellular uptake in human hepatocytes at 0.1 mM measured at 6 hrs by LC-MS/MS analysis in presence of acyl glucuronidation inhibitor (-)-borneol; format: ADME, cell-based; conditions: 100 µM; summary of the method: as §1
[10] = tested on: HEK293; assay: Genotoxicity in HEK293 cells expressing UGT1A3 assessed as DNA strand breaks at 0.1 mM after 24 hrs by comet assay; format: toxicity, cell-based; conditions: human, hek293, 24 h, 100 µM
Summary of the method: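 HEK293 cells stably expressing UGT1A3, seeded 24 h before treatment and exposed 24 h in 0.5% FBS DMEM (vehicle 0.1% DMSO). Alkaline comet assay: low-melting agarose embedding, lysis pH 10 for 1 h at 4°C, 30 min unwinding in NaOH/EDTA, electrophoresis 300 mA for 20 min, ethidium bromide stain. Tail extent moment scored on 150-180 cells over more than 3 experiments, median (IQR).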

[11] = tested on: HEK293; assay: Cytotoxicity against HEK293 cells expressing UGT1A3 assessed as decrease in cell viability at 0.1 mM measured at 24 hrs by MTT assay; format: ADME, cell-based; conditions: human, hek293, 24 h, 100 µM
[12] = tested on: HEK293; assay: Cytotoxicity against HEK293 cells expressing UGT1A4 assessed as decrease in cell viability by measuring intracellular ATP content at 0.1 mM by CellTiter-Glo luminescent assay; format: ADME, cell-based; conditions: human, hek293, 100 µM; TDE = time-dependent effect; summary of the method: as §2
[13] = tested on: HEK293; assay: Cytotoxicity against mock transfected HEK293 cells assessed as decrease in cell viability at 0.1 mM […]; format: cell-based; conditions: human, hek293, 100 µM; TDE = time-dependent effect
[14] = tested on: HEK293; assay: Cytotoxicity against HEK293 cells expressing UGT1A3 assessed as decrease in cell viability at 0.1 mM by MTT assay; format: ADME, cell-based; conditions: human, hek293, 100 µM; TDE = time-dependent effect

Drug metabolism [1]: metabolite_detected
Drug metabolism [4]: metabolite_not_detected
Drug uptake [7]: Active
Drug uptake [9]: Active
SMILES: O=C([O-])Cc1ccccc1Nc1c(Cl)cccc1Cl.[Na+] [DICLOFENAC SODIUM]
Activity [2]: tde
Activity [3]: tde
Activity [5]: Non-toxic
Activity [6]: < 5.4%
Activity [8]: tde
Activity [10]: Non-toxic
Activity [11]: Non-toxic
Activity [12]: tde
Activity [13]: tde
Activity [14]: tde
